Data set [1] is described as follows: Selectivity index, ratio of CC50 for HEK293 cells to EC50 for antitrypanosomal activity against bloodstream form trypomastigotes of wild type Trypanosoma brucei brucei Lister 427. As to conditions: human, read-out: Selectivity Index. The format is toxicity. In short, it runs like this:
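Selectivity index = CC50 in HEK cells divided by EC50 against wild-type Lister 427. HEK cytotoxicity by resazurin assay. […] Both values from sigmoidal variable-slope nonlinear regression. n = 3.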

The nature of data set [2]: Inhibition of recombinant Trypanosoma brucei brucei delta MTS TAO using ubiquinol as substrate measured after 2 mins by UV-vis spectrophotometry.
Data set [3] deals with Trypanosoma brucei brucei. In words: Inhibition of recombinant Trypanosoma brucei brucei delta MTS TAO using ubiquinol as substrate measured at 40 uM after 2 mins by UV-vis spectrophotometry.
Data set [4] deals with Trypanosoma brucei brucei. As to the kind of experiment: Inhibition of recombinant Trypanosoma brucei brucei delta MTS TAO using ubiquinol as substrate measured at 40 uM after 2 mins by UV-vis spectrophotometry.
Data set [5] concerns Trypanosoma brucei brucei. As to the kind of experiment: Antitrypanosomal activity against bloodstream form trypomastigotes of wild type Trypanosoma brucei brucei Lister 427 assessed as reduction in parasite viability by resazurin-based assay. The format is functional, organism-based. The method, boiled down: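 Monomorphic bloodstream-form trypanosomes grown in complete HMI-9 with 10% fetal bovine serum. Resazurin viability assay using 23 doubling dilutions of each compound, starting at 100 μM. EC50 obtained by nonlinear regression fitted to a variable-slope sigmoid. n = 3.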
On the technique in general: Alamar Blue is a resazurin reagent that responds to reducing activity.

Bounds are passed on as bounds.

This note sets out measurements from ChEMBL document CHEMBL5029200, “Imidazoline- and Benzamidine-Based Trypanosome Alternative Oxidase Inhibitors: Synthesis and Structure-Activity Relationship Studies” (ACS Med Chem Lett, 2022).

As usually defined, the IC50 is the midpoint of a concentration-inhibition curve. One may read the inhibition as how much of the control response was suppressed. Broadly, the EC50 is the concentration that produces a half-maximal response.

For the molecule `Cc1cc(O)cc(O)c1C(=O)NCCCCCCCCCCCCCCOc1ccc(C(=N)NO)cc1`, the selectivity ratio in data set [1] is 6.9.
Regarding `Cc1cc(O)cc(O)c1C(=O)NCCCCCCCCCCCCCCOc1ccc(C(=N)N)cc1`, the selectivity ratio in data set [1] amounted to 10.7.
As for `Cc1cc(O)cc(O)c1C(=O)NCCCOc1ccc(C(=N)N)cc1`, the half-maximal inhibitory concentration (IC50) in data set [2] was more than 40000 nM. For the same molecule, the inhibition in data set [3] is 48%.
Take `C/C(=C\Cc1c(O)c(Cl)c(C)c(C=O)c1O)CC/C=C(\C)[C@@H]1CC(=O)C(C)(C)O1`: in data set [4], the inhibition stood at 100%.
Turning to `Cc1cc(O)cc(O)c1C(=O)NCCCCCCCCCCCCOc1ccc(C2=NCCN2)cc1`, the concentration giving a half-maximal response (EC50) in data set [5] is 1700 nM.
Consider `Cc1cc(O)cc(O)c1C(=O)NCCCCCCOc1ccc(C#N)cc1`, for which the selectivity ratio in data set [1] was determined as 6.6.
